An excerpt weighted towards active compounds, which were near 2.5% of everything screened.
TRPC4 inh = inhibitors of mouse TRPC4 channel | AID 2247 | B-score at 10 µM | HEK293 TRPC4beta/mu-opioid, DAMGO-evoked Fluo4 calcium flux; active compounds read low | 300,000 tested, 0.39% active | Q9QUQ5;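 active means B-score over 3 SD under the library average, no early fluorescence shift, positive overall ratio signal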
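Material: HEK293 cells with stable TRPC4beta plus mu-opioid receptor expression / Probe or stimulus: DAMGO in two steps, submaximal then maximal / Compound: single concentration per test compound / Technique: kinetic Fluo4 fluorescence imaging of calcium influx / Read-out: per-well B score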
TRPC6 activator = activates the mouse TRPC6 cation channel; Q61143; HEK293-TRPC6 membrane potential dye fluorescence; active compounds read high; B-score at 10 µM; 310,000 tested, 0.13% active;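 active means B-score of the integrated fluorescence ratio above library mean plus 3 SD, and starting fluorescence ratio within library mean plus 5 SD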;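 further: higher score means more depolarization so channel activation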
TRPC6 inhibitor = mouse TRPC6 channel inhibition; HEK293-TRPC6, membrane potential dye, ACh-evoked depolarization; active compounds read low; B-score at 10 µM; AID 2553; Q61143; 310,000 tested, 1.1% active;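 active means B-score under library mean minus 3 SD, initial fluorescence not abnormally high, positive integrated signal ratio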;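 further: B-score derived from integrated fluorescence ratio over the kinetic read; more negative B-score means stronger inhibition of depolarization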
TRPC4 PAM = allosterically enhances the mouse TRPC4 cation channel; Q9QUQ5; HEK293 TRPC4beta/mu-opioid, DAMGO EC20, Fluo-4 Ca2+ flux; active compounds read high; B-score at 10 µM; 310,000 tested, 0.42% active; AID 2227;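 active means B-score of calcium response area above 5 SD of library B-scores, with initial fluorescence ratio within 5 SD of library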;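 further: B-score of integrated fluorescence ratio over time as area under calcium response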
Pemphigus Ab inh = blocks pemphigus antibody binding to human desmoglein-3; 310,000 tested, 0.48% active; DSG3-coupled beads, scFv-anti-DSG3-GFP binding, flow cytometry; active compounds read low; AID 588358; binding (percent of control), % at 10 µM;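 active means binding more than 3 SD below its plate's average and above zero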;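 further: hits lower antibody fragment binding to DSG3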
TRPC4 act = TRPC4 (mouse) channel activation | HEK293 TRPC4beta/mu-opioid, Fluo4 calcium fluorescence; active compounds read high | B-score at 10 µM | 310,000 tested, 0.49% active;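 active means B-score above 5 SD of library B-scores, and initial fluorescence ratio not above library mean plus 5 SD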;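 further: positive B-score marks a calcium rise read as TRPC4 activation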
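Assay system – TRPC4beta and mu-opioid receptor HEK293 stable cells · Measured by – Fluo4 fluorescence, kinetic · Schedule – dye loading 45 min room temperature, 110 s kinetic read · Read-out – B-scored integrated calcium fluorescence ratio · Controls – buffer and maximal DAMGO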
HEK293 MPD ctr = parental HEK293 nonspecific activity of TRPC6 modulators; membrane potential dye fluorescence; 2,400 tested, 51% active; membrane potential signal change, % at 10 µM; shares compounds with TRPC6 inhibitor; AID 488924;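 active means membrane potential signal moves up or down beyond 5 SD from buffer-only wells, on both duplicate plates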
HEK293 MPD ctr 2 = second counter-screen for TRPC6 modulators: effect in parental HEK293 cells; membrane potential dye fluorescence; after compound, maximal acetylcholine stimulation; inhibition, % at 10 µM; shares compounds with TRPC6 inhibitor; AID 488926; 2,400 tested, 14% active;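 active means membrane potential signal drops by more than 5 SD from the mean control signal, in both duplicate plates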;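 further: plate controls were acetylcholine ECmax control wells for no effect and buffer only wells for full effect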
TRPC4 ctr mod = mouse TRPC4 off-target activity of TRPC6 modulators; 2,400 tested, 69% active; HEK293 TRPC4/mu-opioid, membrane potential fluorescence; shares compounds with TRPC6 inhibitor; percent change from control (negative = decrease, positive = increase), % at 10 µM; AID 488927;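 active means membrane potential signal moved up or down beyond 5 SD of buffer control wells, in both duplicate plates, actives on both sides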;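 further: plate controls were assay buffer wells for no effect and DAMGO maximal-effect wells for full effect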
TRPC4/MOR inh 2 = second selectivity test of TRPC6 modulators against mouse TRPC4 | shares compounds with TRPC6 inhibitor | 2,400 tested, 55% active | HEK293 TRPC4/mu-opioid, membrane potential dye fluorescence; stimulated with maximal-effect DAMGO | inhibition, % at 10 µM;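 active means drop in membrane potential signal beyond 5 SD of the control wells in both duplicate plates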;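 further: TRPC4 counter screen for TRPC6 hits run under conditions tuned for TRPC6 not TRPC4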
TRPC6 block conf = confirmation of mouse TRPC6 inhibitors; 3,300 tested, 43% active; shares compounds with TRPC6 inhibitor; AID 488960; inhibition, % at 10 µM; HEK293-TRPC6, membrane potential dye, ACh-evoked depolarization;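 active means fluorescence ratio falls more than 5 SD below the full-stimulation control mean, in both duplicate runs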;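 further: integrated fluorescence ratio of peak minus minimum over baseline after agonist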
TRPC6 act confirm = confirmation of mouse TRPC6 activators; AID 488961; 2,800 tested, 11% active; activation, % at 10 µM; HEK293-TRPC6 membrane potential dye fluorescence, FDSS; shares compounds with TRPC6 inhibitor;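 active means ratio signal rise beyond 5 SD above unstimulated control wells' mean, seen in both duplicate runs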;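 further: plate controls were buffer EC0 wells for no effect and acetylcholine ECmax response for full effect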
Active calls of the source: *; i = inactive; . = no result given.

SMILES	TRPC4 inh	TRPC6 activator	TRPC6 inhibitor	TRPC4 PAM	Pemphigus Ab inh	TRPC4 act	HEK293 MPD ctr	HEK293 MPD ctr 2	TRPC4 ctr mod	TRPC4/MOR inh 2	TRPC6 block conf	TRPC6 act confirm
CCOc1ccc(-n2c(-c3ccc(Cl)cc3)c[n+]3c2SCC3)cc1	-6*	i	-7.3*	i	99	i	-71%*	80%*	i	36%*	42%*	i
CN1CCc2c(sc(NC(=O)c3ccc(S(=O)(=O)N4CCCCCC4)cc3)c2C(N)=O)C1	i	i	-6.5*	i	.	i	i	i	-69%*	i	i	i
O=C(NCCc1ccco1)C(=O)NCC1OCCCN1S(=O)(=O)c1cc(F)ccc1F (configuration not stated)	i	i	i	i	106	i	.	.	.	.	.	.
COc1ccc(CCn2c(=N)c(C(=O)NCCN3CCOCC3)cc3c(=O)n4ccccc4nc32)cc1OC	i	i	-5.6*	i	102	i	152%*	109%*	54%*	44%*	64%*	.
Fc1ccc(COc2ccc(Br)cc2CNCC2CCCO2)cc1 (configuration not stated)	i	i	i	i	105	i	.	.	.	.	.	.
Cc1cc([N+](=O)[O-])nn1CC(=O)N1c2ccccc2CC1C (configuration not stated)	i	i	i	i	103	i	.	.	.	.	.	.
Cc1cc(F)c(F)c(C(=O)N2CCC(C)CC2)c1Cl	i	i	i	i	88	i	.	.	.	.	.	.
Cc1ccc(N/C(N)=N/c2nc(C)cc(C)n2)cc1	i	i	i	i	106	i	.	.	.	.	.	.
CC(=O)c1ccccc1NC(=O)COC(=O)c1cc2ccccc2[nH]1	.	.	.	.	111	.	.	.	.	.	.	.
COc1cc(OC)c2c(-c3ccccc3)cc(=O)oc2c1C(CCN1CCOCC1)c1ccc(N(C)C)cc1 (configuration not stated)	.	.	.	.	112	.	.	.	.	.	.	.
Cc1cccc(C)c1NC(=S)NCCc1ccccn1	i	i	i	i	101	i	.	.	.	.	.	.
Cn1c(-c2c(N)n(CCc3ccccc3)c3nc4ccccc4nc23)nc2ccccc21	-6*	i	-5.7*	i	105	i	264%*	i	56%*	80%*	i	i
